Experimental data as given in ChEMBL document CHEMBL1123982, “Syntheses and adrenergic activities of ring-fluorinated epinephrines” (J Med Chem, 1988).

Assays:
[1] = biological target: Beta-1 adrenergic receptor (Cavia porcellus, UniProt B0FL73); experiment: Agonistic potency at beta-1 adrenergic receptor for the percent maximal increase in contraction rate of isolated guinea pig atria; assay type: functional
Procedure, shortened: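 Isolated guinea pig atria, giving percent of maximal rate increase for four individual preparations.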

[2] = biological target: Beta-1 adrenergic receptor (Rattus norvegicus) (UniProt P18090); experiment: Binding affinity against beta-1 adrenergic receptor in rat cerebral cortical membranes by displacement of Dihydro-[3H]-alprenolol
Sequence of Beta-1 adrenergic receptor (Rattus norvegicus) (P18090 whole entry, looked up): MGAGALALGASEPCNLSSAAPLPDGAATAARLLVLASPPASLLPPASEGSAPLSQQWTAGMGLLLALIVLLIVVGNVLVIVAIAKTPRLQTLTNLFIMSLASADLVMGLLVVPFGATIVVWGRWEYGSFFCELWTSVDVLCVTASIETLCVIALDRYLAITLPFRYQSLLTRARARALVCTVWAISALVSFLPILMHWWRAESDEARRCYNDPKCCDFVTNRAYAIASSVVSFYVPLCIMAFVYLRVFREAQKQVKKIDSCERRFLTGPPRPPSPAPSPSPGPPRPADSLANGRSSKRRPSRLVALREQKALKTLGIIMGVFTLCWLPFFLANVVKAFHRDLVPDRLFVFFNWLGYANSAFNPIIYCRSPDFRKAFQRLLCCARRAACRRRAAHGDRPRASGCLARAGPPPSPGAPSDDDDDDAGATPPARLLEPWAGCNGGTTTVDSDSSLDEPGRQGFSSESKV

[3] = biological target: T1, Adrenergic receptor alpha-2 (Homo sapiens, UniProt P08913+P18825+P18089); experiment: Binding affinity against alpha-2 adrenergic receptor in guinea pig cerebral cortical membranes by displacement of [3H]clonidine; parameters: species or system Cavia porcellus; settings: target entry is the homologue from another species
T1 sequence (P08913 whole entry): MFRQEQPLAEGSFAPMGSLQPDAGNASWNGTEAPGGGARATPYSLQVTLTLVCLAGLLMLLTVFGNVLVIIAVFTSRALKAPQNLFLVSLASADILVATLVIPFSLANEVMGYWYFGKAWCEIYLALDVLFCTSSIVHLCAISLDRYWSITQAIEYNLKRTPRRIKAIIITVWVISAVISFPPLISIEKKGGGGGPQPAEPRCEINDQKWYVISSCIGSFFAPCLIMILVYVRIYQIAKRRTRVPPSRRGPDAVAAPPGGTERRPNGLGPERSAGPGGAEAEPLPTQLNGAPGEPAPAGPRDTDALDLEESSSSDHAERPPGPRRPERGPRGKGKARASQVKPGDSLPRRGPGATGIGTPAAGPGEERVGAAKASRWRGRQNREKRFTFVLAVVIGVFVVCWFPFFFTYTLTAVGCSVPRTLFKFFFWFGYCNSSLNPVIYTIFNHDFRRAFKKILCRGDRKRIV
T1 sequence (P18825 whole entry): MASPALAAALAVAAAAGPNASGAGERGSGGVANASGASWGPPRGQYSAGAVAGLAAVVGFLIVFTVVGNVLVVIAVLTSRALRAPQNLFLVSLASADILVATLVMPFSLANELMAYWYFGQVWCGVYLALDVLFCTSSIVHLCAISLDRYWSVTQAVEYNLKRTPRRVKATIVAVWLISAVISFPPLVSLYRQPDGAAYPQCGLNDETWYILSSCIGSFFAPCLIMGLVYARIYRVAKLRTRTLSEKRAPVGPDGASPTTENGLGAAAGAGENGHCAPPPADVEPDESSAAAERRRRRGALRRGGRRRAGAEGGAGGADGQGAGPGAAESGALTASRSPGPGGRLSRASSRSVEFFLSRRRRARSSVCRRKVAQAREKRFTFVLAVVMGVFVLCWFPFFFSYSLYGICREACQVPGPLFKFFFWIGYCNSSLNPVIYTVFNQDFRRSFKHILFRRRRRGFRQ
T1 sequence (P18089 whole entry): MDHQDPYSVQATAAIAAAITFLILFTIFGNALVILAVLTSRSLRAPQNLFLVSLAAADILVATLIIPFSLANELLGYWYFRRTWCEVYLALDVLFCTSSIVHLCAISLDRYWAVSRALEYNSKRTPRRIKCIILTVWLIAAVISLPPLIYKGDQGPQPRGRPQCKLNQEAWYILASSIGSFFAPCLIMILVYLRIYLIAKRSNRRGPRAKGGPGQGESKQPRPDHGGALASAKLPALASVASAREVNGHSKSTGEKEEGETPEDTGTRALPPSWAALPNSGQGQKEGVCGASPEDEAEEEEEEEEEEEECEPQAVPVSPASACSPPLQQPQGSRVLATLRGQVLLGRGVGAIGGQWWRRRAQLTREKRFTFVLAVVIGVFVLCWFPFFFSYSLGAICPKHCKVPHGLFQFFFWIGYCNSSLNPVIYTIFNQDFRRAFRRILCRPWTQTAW
Procedure, shortened: (§1)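 Nonspecific binding defined with 10 μM clonidine. Points in triplicate, reported as percent of control; experiment repeated three times.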

[4] = biological target: T1, Adrenergic receptor alpha-2; experiment: Agonistic potency at alpha 2-Adrenergic receptor for inhibition of 10 uM forskolin-elicited stimulation of adenylate cyclase in human platelet membranes; assay type: functional, cell membranes
Procedure, shortened: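 Human platelet membranes (10–15 μg protein/tube) added to medium preincubated 5 min at 37 °C: 0.1 mM [α-32P]ATP, 0.1 mM cAMP, adenosine deaminase, 0.1 mM rolipram, 0.2 mM EGTA, creatine phosphate/kinase, BSA, 1 μM GTP, 10 μM forskolin, 1 mM MgCl2, 50 mM Tris-HCl pH 7.4. Stopped with zinc acetate/Na2CO3. Product is cAMP (pmol/min/mg), triplicate points. Adjusted EC50 is taken from dose-response curves.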

[5] = biological target: T1, Adrenergic receptor alpha-2; experiment: Binding affinity against alpha 2-Adrenergic receptor in guinea pig cerebral cortical membranes by displacement of [3H]clonidine; parameters: species or system Cavia porcellus; settings: target entry is the homologue from another species; procedure, shortened: as §1
[6] = biological target: Adrenergic receptor beta (Rattus norvegicus, UniProt P18090+P10608+P26255); experiment: Agonistic potency at beta adrenergic receptor for the stimulation of accumulation of cyclic AMP in cultured C6 glioma cells; assay type: functional, cell-based
Procedure, shortened: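 C6 glioma cells subcultured the day before and washed in HEPES-buffered saline (pH 7.4). Preincubated 10 min with 30 μM rolipram, then agonist for 10 min. Stopped with 0.1 M HCl. cAMP measured by commercial kit. Adjusted EC50 is taken from dose-response curves.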

Sequence of Beta-1 adrenergic receptor (B0FL73 whole entry): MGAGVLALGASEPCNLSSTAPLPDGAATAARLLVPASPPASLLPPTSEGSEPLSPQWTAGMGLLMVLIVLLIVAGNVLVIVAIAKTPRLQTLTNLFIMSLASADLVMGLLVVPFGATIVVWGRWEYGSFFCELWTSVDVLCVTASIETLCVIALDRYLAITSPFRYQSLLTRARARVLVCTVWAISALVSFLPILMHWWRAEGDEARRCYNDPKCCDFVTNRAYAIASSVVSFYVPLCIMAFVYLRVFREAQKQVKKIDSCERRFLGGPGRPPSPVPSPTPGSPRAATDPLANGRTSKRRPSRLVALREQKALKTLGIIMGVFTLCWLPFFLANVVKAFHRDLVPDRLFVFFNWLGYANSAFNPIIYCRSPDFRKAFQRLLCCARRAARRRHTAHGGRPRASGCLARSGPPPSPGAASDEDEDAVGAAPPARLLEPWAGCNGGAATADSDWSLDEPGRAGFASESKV

| SMILES | EC50 [1] [nM] | Ki [2] [nM] | Ki [3] [nM] | EC50 [4] [nM] | Ki [5] [nM] | EC50 [6] [nM] |
| --- | --- | --- | --- | --- | --- | --- |
| CNC[C@H](O)c1ccc(O)c(O)c1 [EPINEPHRINE] | 260 | 3000 |  |  |  |  |
| CNCC(O)c1ccc(O)c(O)c1F (stereo not given) |  |  | 66 | > 5000 |  |  |
| NCC(O)c1ccc(O)c(O)c1F (stereo not given) |  |  |  |  | 700 |  |
| CNCC(O)c1cc(O)c(O)cc1F (stereo not given) | > 1500 | 63000 |  | 100 | 9 | > 1500 |
